Reference: ChEMBL document CHEMBL1138815, “Synthesis, structure-activity relationships, and in vivo properties of 3,4-dihydro-1H-pyrido[2,3-b]pyrazin-2-ones as corticotropin-releasing factor-1 receptor antagonists” (J Med Chem, 2004)

Key:
[1] = target: T1, Corticotropin-releasing factor receptor 1 (Rattus norvegicus, UniProt P35353); assay: (§1) Inhibition of [125I]ovine-CRF binding to corticotropin releasing factor receptor 1
T1 sequence (P35353 whole entry): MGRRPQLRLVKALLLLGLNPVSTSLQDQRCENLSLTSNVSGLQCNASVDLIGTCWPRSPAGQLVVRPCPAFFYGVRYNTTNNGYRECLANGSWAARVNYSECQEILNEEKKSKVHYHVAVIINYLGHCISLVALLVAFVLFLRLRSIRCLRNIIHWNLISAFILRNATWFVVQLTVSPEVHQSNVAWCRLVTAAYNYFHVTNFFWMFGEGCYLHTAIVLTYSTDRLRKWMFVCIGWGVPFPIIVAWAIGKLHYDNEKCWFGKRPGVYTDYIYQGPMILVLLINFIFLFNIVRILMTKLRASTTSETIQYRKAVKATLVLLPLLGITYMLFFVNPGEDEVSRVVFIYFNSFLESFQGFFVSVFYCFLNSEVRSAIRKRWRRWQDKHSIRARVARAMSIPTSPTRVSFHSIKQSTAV
Outline: (§2)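 CRF1 source is rat frontal cortex membranes (25 µg/well), washed by homogenization and 32000g spins. Incubated with 150 pM [125I]ovine-CRF for 2 h at 21 °C in 50 mM Hepes pH 7.0 with MgCl2, EGTA, protease inhibitors, Triton X-100, bacitracin and ovalbumin. Separated by filtration on PEI-treated GF/B filters and gamma counted. Nonspecific binding defined with 1 µM DMP696.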

[2] = target: T2, Corticotropin-releasing factor receptor 1 (Homo sapiens, UniProt P34998); assay: as §1; outline: as §2
T2 sequence (P34998 whole entry): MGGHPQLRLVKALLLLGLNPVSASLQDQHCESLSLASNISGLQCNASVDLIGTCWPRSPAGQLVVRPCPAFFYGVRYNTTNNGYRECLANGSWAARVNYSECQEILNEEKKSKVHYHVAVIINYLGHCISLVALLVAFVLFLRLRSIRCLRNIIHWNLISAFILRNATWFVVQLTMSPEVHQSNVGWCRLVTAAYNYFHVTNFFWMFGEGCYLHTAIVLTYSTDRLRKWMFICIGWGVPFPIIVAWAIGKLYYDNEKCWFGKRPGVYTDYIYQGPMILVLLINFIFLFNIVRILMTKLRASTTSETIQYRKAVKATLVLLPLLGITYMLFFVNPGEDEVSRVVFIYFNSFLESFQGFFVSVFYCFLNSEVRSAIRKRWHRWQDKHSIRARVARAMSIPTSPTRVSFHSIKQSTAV

[3] = Mean free plasma concentration was determined in the defensive withdrawal model of rats after oral administration; Dose 1 mg/kg; format: ADME, organism-based; design: dose 1 mg/kg, route oral; details: rat, in vivo
[4] = target: Cannabinoid receptor 1 (Homo sapiens) (UniProt P21554); assay: Inhibition of Cannabinoid receptor 1 at 10 uM
[5] = target: T3, Corticotropin-releasing factor receptor 1 (Rattus norvegicus) (UniProt P35353); assay: Percent occupancy of corticotropin releasing factor receptor 1 in defensive withdrawal model in rats after oral administration; Dose 3 mg/kg; format: organism-based; design: dose 3 mg/kg; details: at 3 mg/kg
T3 sequence (whole entry): T1 sequence (P35353 whole entry)
Outline: (§3)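 After oral dosing at 1, 3 or 10 mg/kg in the defensive withdrawal rats, CRF1 occupancy in parietal cortex measured by ex vivo autoradiography; n = 5.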

Rattus norvegicus [6] = assay: Percent decrease in exit latency was determined in the defensive withdrawal model of rats after oral administration; Dose 10 mg/kg; format: functional
Outline: (§4)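 Male Sprague–Dawley rats (180–300 g) dosed po at 1, 3 or 10 mg/kg in 0.25% methocel suspension, 1 h before testing. Each rat placed in a darkened chamber inside a brightly lit open field; latency to emerge timed. Result expressed as % decrease versus vehicle, n = 8 per dose.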

Rattus norvegicus [7] = assay: Percent decrease in exit latency was determined in the defensive withdrawal model of rats after oral administration; Dose 1 mg/kg; format: functional; outline: as §4
[8] = target: Vasopressin V1 receptor (Homo sapiens) (UniProt P37288+P47901); assay: Inhibition of Vasopressin V1 receptor at 10 uM; format: protein assay
[9] = Mean total plasma concentration was determined in the defensive withdrawal model of rats after oral administration; Dose 1 mg/kg; format: ADME, organism-based; design: dose 1 mg/kg, route oral; details: rat, in vivo, read-out: Mean total plasma concentration
[10] = target: T3, Corticotropin-releasing factor receptor 1 (Rattus norvegicus); assay: Percent occupancy of corticotropin releasing factor receptor 1 in defensive withdrawal model in rats after oral administration; Dose 1 mg/kg; format: functional, organism-based; design: dose 1 mg/kg; details: at 1 mg/kg; outline: as §3
[11] = Bioavailability in Beagle dogs; format: ADME, organism-based, Canis lupus familiaris; details: dog, in vivo, read-out: Bioavailabiility
Outline: (§5)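 Beagle dogs dosed iv at 1.0 mg/kg (n = 2) in propylene glycol:water:N,N-dimethylacetamide 80:10:10, or po at 5.0 mg/kg (n = 2) in Labrafil:ethanol:Tween 80 85:10:5. Blood drawn by jugular venipuncture at 0–24 h (iv from 0.1 h, po from 0.5 h). Plasma stored at -20 °C, levels measured by LC/MS/MS.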

[12] = Mean free plasma concentration was determined in the defensive withdrawal model of rats after oral administration; Dose 10 mg/kg; format: ADME, organism-based; design: dose 10 mg/kg, route oral; details: rat, in vivo
[13] = Mean total plasma concentration was determined in the defensive withdrawal model of rats after oral administration; Dose 10 mg/kg; format: ADME, organism-based; design: dose 10 mg/kg, route oral; details: rat, in vivo, read-out: Mean total plasma concentration
[14] = Clearance in Beagle dogs; format: ADME, organism-based, Canis lupus familiaris; details: dog, in vivo; outline: as §5
[15] = Volume of distribution in Beagle dogs; format: ADME, organism-based, Canis lupus familiaris; details: dog, in vivo; outline: as §5
[16] = target: T4, Adenosine receptor A3 (Homo sapiens) (UniProt P0DMS8); assay: Inhibition of Adenosine A3 receptor at 10 uM
T4 sequence (whole entry): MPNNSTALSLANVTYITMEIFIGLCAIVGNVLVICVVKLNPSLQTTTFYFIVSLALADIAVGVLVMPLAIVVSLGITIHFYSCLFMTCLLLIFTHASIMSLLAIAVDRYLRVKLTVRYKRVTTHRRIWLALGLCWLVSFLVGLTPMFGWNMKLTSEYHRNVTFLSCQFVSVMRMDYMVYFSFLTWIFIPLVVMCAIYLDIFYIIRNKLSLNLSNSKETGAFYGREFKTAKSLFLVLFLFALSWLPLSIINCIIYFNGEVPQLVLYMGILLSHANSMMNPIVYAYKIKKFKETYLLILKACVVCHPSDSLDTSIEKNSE

[17] = target: Corticotropin releasing factor receptor (Rattus norvegicus, UniProt P47866+P35353); assay: Inhibition of corticotropin releasing factor-induced ACTH release from rat pituitary cells; format: functional, cell-based; details: pituitary gland cell
Outline: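 Cultured rat pituitary cells stimulated with 0.3 nM CRF, with inhibition of ACTH release measured across a concentration range to give IC50; n = 3.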

[18] = target: T3, Corticotropin-releasing factor receptor 1 (Rattus norvegicus); assay: Percent occupancy of corticotropin releasing factor receptor 1 in defensive withdrawal model in rats after oral administration; Dose 10 mg/kg; format: organism-based; design: dose 10 mg/kg; details: at 10 mg/kg; outline: as §3
[19] = Mean total plasma concentration was determined in the defensive withdrawal model of rats after oral administration; Dose 3 mg/kg; format: ADME, organism-based; design: dose 3 mg/kg, route oral; details: rat, in vivo, read-out: Mean total plasma concentration
Rattus norvegicus [20] = assay: Percent decrease in exit latency was determined in the defensive withdrawal model of rats after oral administration; Dose 3 mg/kg; format: functional; outline: as §4
[21] = Half life in Beagle dogs; format: ADME, Canis lupus familiaris; details: dog, in vivo; outline: as §5
[22] = Mean free plasma concentration was determined in the defensive withdrawal model of rats after oral administration; Dose 3 mg/kg; format: ADME, organism-based; design: dose 3 mg/kg, route oral; details: rat, in vivo

Vasopressin V1 receptor (Homo sapiens), sequence (P37288 whole entry, looked up): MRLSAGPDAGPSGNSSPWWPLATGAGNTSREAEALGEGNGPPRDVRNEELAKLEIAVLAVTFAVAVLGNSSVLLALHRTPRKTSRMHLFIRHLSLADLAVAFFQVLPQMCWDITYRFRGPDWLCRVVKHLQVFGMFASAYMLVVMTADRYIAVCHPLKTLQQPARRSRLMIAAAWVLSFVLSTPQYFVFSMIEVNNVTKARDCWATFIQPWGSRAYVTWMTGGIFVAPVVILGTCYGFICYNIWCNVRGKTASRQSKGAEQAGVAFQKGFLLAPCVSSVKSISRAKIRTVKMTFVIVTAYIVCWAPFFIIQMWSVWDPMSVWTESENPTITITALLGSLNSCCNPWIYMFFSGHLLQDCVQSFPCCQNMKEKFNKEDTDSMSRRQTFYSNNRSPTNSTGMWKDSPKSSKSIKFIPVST
Vasopressin V1 receptor (Homo sapiens), sequence (P47901 whole entry, looked up): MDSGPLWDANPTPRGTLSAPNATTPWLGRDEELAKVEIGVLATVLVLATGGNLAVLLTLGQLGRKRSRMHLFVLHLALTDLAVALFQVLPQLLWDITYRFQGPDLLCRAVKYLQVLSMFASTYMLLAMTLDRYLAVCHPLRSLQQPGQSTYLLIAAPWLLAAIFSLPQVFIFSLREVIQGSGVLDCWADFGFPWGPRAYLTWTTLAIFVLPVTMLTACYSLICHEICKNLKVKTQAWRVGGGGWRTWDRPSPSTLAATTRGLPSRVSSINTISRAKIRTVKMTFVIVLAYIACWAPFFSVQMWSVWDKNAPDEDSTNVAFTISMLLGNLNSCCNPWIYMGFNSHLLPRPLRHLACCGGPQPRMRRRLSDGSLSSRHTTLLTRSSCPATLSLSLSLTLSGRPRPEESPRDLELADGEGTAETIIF
Cannabinoid receptor 1 (Homo sapiens), sequence (P21554 whole entry): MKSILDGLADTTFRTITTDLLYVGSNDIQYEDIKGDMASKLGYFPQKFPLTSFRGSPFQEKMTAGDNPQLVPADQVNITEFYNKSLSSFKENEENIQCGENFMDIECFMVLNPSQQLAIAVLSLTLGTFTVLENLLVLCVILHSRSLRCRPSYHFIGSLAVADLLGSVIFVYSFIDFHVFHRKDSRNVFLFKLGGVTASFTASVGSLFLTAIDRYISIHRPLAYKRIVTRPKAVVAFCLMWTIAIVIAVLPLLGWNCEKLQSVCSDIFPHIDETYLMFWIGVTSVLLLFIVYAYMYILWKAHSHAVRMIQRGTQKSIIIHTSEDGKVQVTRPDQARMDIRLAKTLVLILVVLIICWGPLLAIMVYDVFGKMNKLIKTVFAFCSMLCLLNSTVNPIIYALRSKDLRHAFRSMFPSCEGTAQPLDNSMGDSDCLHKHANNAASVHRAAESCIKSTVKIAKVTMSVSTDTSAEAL

Compound	IC50 [1]	other results
CCCN(CCOC)c1cc(C)nc2c1NC(=O)CN2c1ccc(C(C)C)cc1Cl	2.6 nM	
CCCCN(CC)c1cc(C)nc2c1NC(=O)CN2c1ccccc1Br	7.1 nM	
CCN(c1cc(C)nc2c1NC(=O)CN2c1cc(F)c(OC)cc1Cl)C(C)C	1.5 nM	
CCCCN(CC)c1cc(C)nc2c1NC(=O)CN2c1ccc(Cl)cc1C#N	10 nM	
CCN(CCCC#N)c1cc(C)nc2c1NC(=O)CN2c1ccc(OC)cc1C	92 nM	
CCCCN(CC)c1cc(C)nc(N(CC)c2ccc(C(C)C)cc2Br)n1		Ki [2]: 18 nM
CCCCN(CC)c1cc(C)nc2c1NC(=O)CN2c1cc(F)c(OC)cc1Cl	0.5 nM	
CCCN(CC1CCC1)c1cc(C)nc2c1NC(=O)CN2c1ccc(C#N)cc1Cl	1.8 nM	
CCCCN(CC)c1cc(C)nc2c1NC(=O)CN2c1ccc(OC)nc1C	4.2 nM	
CCCCN(CC)c1cc(C)nc2c1NC(=O)CN2c1ccc(OC)cc1C	0.92 nM	
CCCN(CCC)c1cc(C)nc2c1NC(=O)CN2c1ccc(C#N)cc1Cl	1.2 nM	
CCCCN(CC)c1cc(C)nc2c1NC(=O)CN2c1ccc(OC)cc1Cl	0.3 nM	
CCCCN(CC)c1cc(C)nc2c1NC(=O)CN2c1ccc(Cl)cc1Cl	0.49 nM	
CCCCN(CC)c1cc(C)nc2c1NC(=O)CN2c1ccc(OC)nc1OC	0.82 nM	Mean free plasma concentration [3]: 0.05 nM; inhibition [4]: 53%; Occupancy [5]: 23%; Decrease in exit latency (Rattus norvegicus [6]): 81%; Decrease in exit latency (Rattus norvegicus [7]): 0%; inhibition [8]: 47%; concentration [9]: 3.1 nM; Occupancy [10]: 17%; bioavailability [11]: 24%; Mean free plasma concentration [12]: 1.02 nM; concentration [13]: 61.5 nM; Clearance [14]: 27.8 mL/min/kg; Volume of distribution [15]: 40.6 L/kg; inhibition [16]: 49%; IC50 [17]: 38.7 nM; Occupancy [18]: 59%; concentration [19]: 21.7 nM; Decrease in exit latency (Rattus norvegicus [20]): 14%; T1/2 [21]: 27.6 h; Mean free plasma concentration [22]: 0.36 nM
CCCCN(CC)c1cc(C)nc2c1NC(=O)CN2c1ccc(C(C)C)cc1Cl	0.91 nM	
CCCCN(CC)c1cc(C)nc2c1NC(=O)CN2c1ccc(C#N)cc1Cl	2.2 nM	
CCNc1cc(C)nc2c1NC(=O)CN2c1ccc(OC)cc1Cl	> 1000 nM	
CCN(CCCS(C)(=O)=O)c1cc(C)nc2c1NC(=O)CN2c1ccc(C(C)C)cc1Br	305 nM	
COCCN(CCOC)c1cc(C)nc2c1NC(=O)CN2c1ccc(C(C)C)cc1Cl	18 nM	
CCCCNc1cc(C)nc2c1NC(=O)CN2c1ccc(OC)cc1Cl	> 1000 nM	
Cc1cc(N2CCOCC2)c2c(n1)N(c1ccc(C(C)C)cc1Br)CC(=O)N2	126 nM	
CCCCN(CC)c1cc(C)nc2c1NC(=O)CN2c1ccc(C(C)C)cc1	49 nM	
CCN(CC1CCCO1)c1cc(C)nc2c1NC(=O)CN2c1ccc(C(C)C)cc1Br (stereo unspecified)	4.1 nM	
CCCCN(CC)c1cc(C)nc2c1NC(=O)CN2c1ccc(C(C)C)cc1Br	0.7 nM	
CCC(CC)Nc1cc(C)nc2c1NC(=O)CN2c1ccc(Cl)cc1Cl	198 nM	
CCCCN(CC)c1cc(C)nc2c1NC(=O)CN2c1c(Cl)cc(C#N)cc1Cl	3.3 nM	
